This is a sample that favours compounds with a hit; in the whole collection about 2.2% have one here.
HNF4A DNA FP: change in binding of human HNF4 alpha to DNA | HNF4a-FITC DNA binding, fluorescence polarization, 1 h | activity change, % at 10 µM | hit rate 0.3% among 360,000 | AID 1224865; in the data active = activity change above about 30%, passing the limit was not always enough
Exocytosis inh: lytic granule exocytosis inhibition; TALL-104 LAMP-1 surface exposure, flow cytometry; cells stimulated with thapsigargin and PMA; inhibition, % at 10 µM; hit rate 0.66% among 360,000; AID 651702;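 active = inhibition above about 55%, limit read from the data; inconclusive = no clear call, values can overlap the other calls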
CSN inh: CSN deneddylation inhibition; Purified CSN, SCF-Nedd8-OG deneddylation, fluorescence polarization; inhibition, % at 12.5 µM; hit rate 0.38% among 360,000;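 active = pattern-corrected inhibition above about 35%, with an unprinted fluorescence ratio check between 0.5 and 1.5, limit read from the data, passing the limit was not always enough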;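 note: 0% = enzyme with substrate and 100% = substrate without enzyme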
Target sequence (Q92905 whole entry, looked up, one chain of several): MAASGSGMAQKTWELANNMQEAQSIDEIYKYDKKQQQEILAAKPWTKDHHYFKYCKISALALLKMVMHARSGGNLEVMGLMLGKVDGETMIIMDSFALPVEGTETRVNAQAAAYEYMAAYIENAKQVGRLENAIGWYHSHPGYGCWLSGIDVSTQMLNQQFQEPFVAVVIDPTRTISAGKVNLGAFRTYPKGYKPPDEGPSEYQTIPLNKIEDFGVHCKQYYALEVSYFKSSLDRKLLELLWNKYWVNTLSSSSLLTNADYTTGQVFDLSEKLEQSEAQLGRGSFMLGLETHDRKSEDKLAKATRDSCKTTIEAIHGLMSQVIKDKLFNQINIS
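test system = HEK293T-derived human Csn5 enzyme | amount = 0.24 nM Csn5 enzyme, final concentration | medium = Tris/NaCl/DTT buffer, pH 7.5 | schedule = 90 min reaction at room temperature | signal = FP | evaluation = inhibition of Csn5 cleavage, % | compound dosing = single dose of 12.5 µM compound with 0.25% DMSO | probe or stimulus = 10 nM SCFSkp2-Nedd8OG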
Myeloid diff MLP: promotes myeloid progenitor differentiation; ER-HoxA9 myeloid progenitors, lysozyme-GFP differentiation, flow cytometry; calls only at 10 µM; hit rate 1% among 360,000;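 active = normalized GFP-positive differentiation at or above the plate's own cutoff, the solvent-only control mean plus 3 SD; inconclusive = no clear call, values can overlap the other calls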;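 note: cells exposed to compound for four days before flow analysis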
Myeloid diff: compounds promoting myeloid differentiation; shares compounds with Myeloid diff MLP; ER-HoxA9 myeloid progenitors, GFP/Mac1 double-positive flow; calls only; hit rate 2% among 2,300; AID 651706;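 active = share of green or green-and-red cells above 9 and 9% in run 1 or 4 and 3% in run 2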
GFP autofluor: compound fluorescence in myeloid differentiation counter-screen. shares compounds with Myeloid diff MLP. ER-HoxA9 myeloid progenitors, no estrogen, GFP autofluorescence flow cytometry; vehicle wells 0%, positive control 100%. fluorescence response, % (concentration not given with the values). hit rate 7.4% among 2,300. AID 651707;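 active = over 5% cells positive for green fluorescent reporter, or over 2% positive for both it and APC stain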;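 note: range taken on the double positive population between DMSO and positive control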
* = called active by the depositor; i = inactive; ? = inconclusive; · = no result shown; + = active, no number.

SMILES | HNF4A DNA FP | Exocytosis inh | CSN inh | Myeloid diff MLP | Myeloid diff | GFP autofluor
C(=Nc1ccc(Nc2ccccc2)cc1)c1ccc2ccccc2c1 | 0 | 3 | -5 | i | · | ·
Cc1ccc(-n2cc(-c3ccccc3)c3c(N4CCOCC4)ncnc32)cc1 | 1 | 4 | -6 | i | · | ·
CCC(C(=O)NC1CCCCC1)n1c2ccccc2c2nc(=O)cc(C)n21 (centres undefined) | 0 | -6 | -5 | i | · | ·
Cc1ccc(-c2cnc(C(O)c3cc(F)cc(Cl)c3)[nH]2)cc1 (centres undefined) | 8 | 2 | 4 | i | · | ·
CCN1/C(=C\C=C2\C(=O)N(C)C(=S)N2C)Sc2ccccc21 | 32 | 3 | 9 | i | i | 0
COc1cccc(CN(C)C(=O)c2ccc(COc3ccc(Cl)cc3)cc2)c1OC | -2 | 21 | -1 | i | · | ·
CC1CC(C)(C)NC(=S)N1CCCC(=O)NCc1ccccc1 (centres undefined) | 3 | -2 | -7 | i | i | 0
CN(C)S(=O)(=O)c1cccc(C(=O)NC(=S)N(CCC#N)Cc2cccnc2)c1 | -1 | -1 | 0 | i | i | 2
Cc1noc(NS(=O)(=O)c2ccc(NC(=O)c3cccc(S(=O)(=O)Nc4ccccc4F)c3)cc2)c1C | -8 | -1 | -4 | i | · | ·
O=C(C1CC1)N1CCc2cc(S(=O)(=O)NCC3COc4ccccc4O3)ccc21 (centres undefined) | 0 | -2 | 3 | + | i | 0
CCC(C)[C@H](NC(=O)NCc1ccc(F)cc1)C(=O)O (some centres undefined) | 0 | 0 | 4 | i | · | ·
CCc1nc(SCC(=O)c2c[nH]c3ccccc23)n[nH]1 | 7 | -4 | 1 | i | i | 1
CCOc1c2ccccc2nn1CCO | -5 | -10 | 1 | i | · | ·
Cc1cc(NC(=O)c2noc3c2CCCC3)n(-c2ccccc2)n1 | -1 | 0 | -2 | + | i | 0
CCOc1ccc2nc(N(CCN(C)C)C(=O)c3cc4ccccc4cc3OC)sc2c1 | 6 | 3 | -4 | i | · | ·
O=[N+]([O-])c1ccc(/C=N/Nc2ccc3ccccc3c2)o1 | 10 | -4 | 23 | + | i | 8.1*
CCOC(=O)N1CCN(C(=O)c2ccc3c(c2)ncn3C2CCCC2)CC1 | 0 | 4 | 1 | i | i | 0
COc1cccc(C(O)c2nc(-c3ccccc3C)cs2)c1 (centres undefined) | -4 | -8 | 2 | + | i | 0
CNC(=O)C(=O)NCC1OCCN1S(=O)(=O)c1ccc([N+](=O)[O-])cc1 (centres undefined) | 1 | 0 | -10 | i | · | ·
CC1CCc2sc(C(=O)NN)cc2C1 (centres undefined) | 3 | 0 | 0 | i | · | ·
CC(=O)N1CCN(S(=O)(=O)c2ccc3c(c2)CC(=O)N3)CC1 | -2 | 1 | -2 | i | · | ·
Cc1ccc(S(=O)(=O)N(Cc2cc3cccc(C)c3[nH]c2=O)c2ccccc2)cc1 | -2 | 0 | -14 | + | i | 0
CCn1cc(C(=O)N2CCN(c3ccc([N+](=O)[O-])cc3)CC2)c(=O)c2ccc(C)nc21 | -1 | 10 | 3 | + | i | 0
O=C(COC(=O)c1ccc([N+](=O)[O-])o1)NC1CCCCC1 | 0 | 0 | 3 | i | · | ·
COc1ccc(Nc2nnc(SCc3cn4c(C)cccc4n3)s2)cc1 | 1 | 0 | 1 | + | i | 0
CCc1ccc(NC(=O)CCCN2C(=S)NC(C)(C)CC2C)cc1 (centres undefined) | 0 | 3 | -5 | i | · | ·
CCS(=O)(=O)N1CCC(C(=O)NCc2ccccc2OC)CC1 | -5 | 6 | -5 | + | i | 0
COc1cc(NS(=O)(=O)c2csc(C(N)=O)c2)cc(OC)c1 | 0 | -13 | -4 | i | · | ·
CC(C)CN(C(=O)COC(=O)C12CC3CC(CC(O)(C3)C1)C2)c1c(N)n(Cc2ccccc2)c(=O)[nH]c1=O | 4 | 0 | -3 | i | · | ·
Cc1ccc(OCC(=O)N2CCCCC2)c(Br)c1 | 0 | -4 | -1 | i | i | 0

High-throughput results (PubChem BioAssay)
